Results on 13 compounds are retold here after PubChem BioAssay AID1453 (NMMLSC, 2008).

The structures appear in SMILES notation. The list shows a part of the results. The source made the active and inactive calls.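 How the source made its calls: active means inhibition above 50%; inactive means the rest.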

Sequence of Broad substrate specificity ATP-binding cassette transporter ABCG2 (Homo sapiens) (Q9UNQ0 whole entry, looked up): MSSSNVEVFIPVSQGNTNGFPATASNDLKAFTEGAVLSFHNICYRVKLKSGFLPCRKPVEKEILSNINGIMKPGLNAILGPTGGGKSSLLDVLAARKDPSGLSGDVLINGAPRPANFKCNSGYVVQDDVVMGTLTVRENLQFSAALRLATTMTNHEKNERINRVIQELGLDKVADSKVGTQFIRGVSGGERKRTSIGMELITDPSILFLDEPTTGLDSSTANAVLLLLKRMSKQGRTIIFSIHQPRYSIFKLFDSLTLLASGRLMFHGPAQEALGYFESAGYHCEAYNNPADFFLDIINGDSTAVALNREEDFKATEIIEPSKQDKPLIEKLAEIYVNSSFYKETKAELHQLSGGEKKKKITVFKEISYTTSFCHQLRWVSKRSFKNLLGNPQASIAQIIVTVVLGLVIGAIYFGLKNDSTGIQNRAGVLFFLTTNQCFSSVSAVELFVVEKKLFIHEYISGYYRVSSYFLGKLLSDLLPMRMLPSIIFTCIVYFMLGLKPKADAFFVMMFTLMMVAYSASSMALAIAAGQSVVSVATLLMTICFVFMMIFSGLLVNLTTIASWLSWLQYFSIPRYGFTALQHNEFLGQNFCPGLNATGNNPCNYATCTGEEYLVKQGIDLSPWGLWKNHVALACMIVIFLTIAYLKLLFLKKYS

The target in the test is Broad substrate specificity ATP-binding cassette transporter ABCG2 (Homo sapiens) (UniProt Q9UNQ0). The test can be described thus: blockers of JC-1 export by ABCG2 – single point, IgMXP3 cells, ABCB1 counter-screen paired, confirmation (AID 1453).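 Further: 0% = DMSO wells and 100% = nicardipine pump inhibitor wells.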 Particulars: JC-1 efflux, flow cytometry, at 6.6 µM, stronger effect = higher value. An outline of the steps:
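Material – drug-resistant IgMXP3 cells expressing human ABCG2 · Reagent – JC-1 substrate · Dosing – single test compound dose, 6.6 µM final · Incubation – 10 min exposure at 25 °C · Signal – high-throughput flow cytometry, JC-1 green median fluorescence, 530 ± 20 nm · Read-out – percent pump inhibition versus DMSO and nicardipine · Controls – nicardipine high, DMSO low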
For orientation: Counterscreens check selectivity or assay interference.
The term inhibition denotes the percentage by which the read-out fell short of the control. As for `Cc1cccc2cc(CN(Cc3cccs3)C(c3nnnn3C3CCCC3)C(C)C)c(=O)[nH]c12` (stereo not drawn), the inhibition is 39.9% (inactive). Next, `COc1cccc(NC(=O)c2ccc(Cn3cc([N+](=O)[O-])cn3)o2)c1`: 21.8% (inactive); `C=CCn1c(SCCOc2ccc(OC)cc2)nnc1C(NC(=O)c1ccc(OC)cc1)C(C)C` (stereo not drawn): 15.5% (inactive); `COc1ccc(-n2c(C)cc(C(=O)COC(=O)c3cc(OC)c(OC)cc3NC(=O)c3cccs3)c2C)cc1`: 14.8% (inactive). With `CCN1/C(=C/c2ccc3ccc(C)cc3[n+]2CC)Sc2ccccc21` the figure was 31.6% (inactive); with `Cc1c(CCOC(=O)CC23CC4CC(CC(C)(C4)C2)C3)sc[n+]1Cc1ccc([N+](=O)[O-])cc1`, 27.4% (inactive). Turning to `Cc1ccc(-n2c(SCC(=O)Nc3ncc(Cl)cc3Cl)nc3ccccc32)cc1`, the inhibition was 28.9% (inactive).

Turning to `CCOC(=O)c1sc(NC(=O)CSc2nnc(-c3ccco3)o2)c(C(=O)OCC)c1C`, the inhibition is 37% (inactive). With `Cc1ccc(OCC(O)CN2CCN(CC(O)COc3ccc(C)cc3Cl)CC2)c(Cl)c1` (stereo not drawn) the figure was 8.02% (inactive); with `O=C(Cc1c[nH]c2ccccc12)N/N=C/c1cccc(F)c1`, 19.6% (inactive); with `C/C(=N\Nc1ncc(Cl)cc1Cl)c1ccc(S(=O)(=O)NCc2ccco2)cc1`, 21.6% (inactive).

In the case of `COc1ccc(C)cc1NC(=O)C(Sc1ccccc1)c1ccccc1` (stereo not drawn), the inhibition is 10.9% (inactive). Take `CCOCC(=O)Nc1sc2c(c1C(=O)OCC)CCCC2`: the inhibition was 38.7% (inactive).
